The results in this text go back to PubChem BioAssay.

The source made the active and inactive calls.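 Rule for the calls, unless noted: active = inhibition above 20% together with a positive visual image hit; inconclusive = visual image hit but inhibition not above 20%; inactive = no visual image hit.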

Experiment [1] is described as follows: inhibitors of TNFa-induced NFkB p65 translocation, primary screen, imaging, HUVEC, MLSMR starter and 10KST1 sets (AID 438).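 For inhibition: signal is the nuclear over cytoplasmic p65 intensity ratio per well.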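 Note: compound added about 3h40 before a 20 min TNFalpha stimulation.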 The following applies: HUVEC TNFa-induced p65 nuclear translocation; cell count: measured here: nuclei count (cytotoxicity indicator), at 2.08 µM; inhibition: at 2 µM, stronger effect = higher value, 0% TNFa-plus-vehicle, 100% no-TNFa wells.
The nature of experiment [2]: endothelial E-selectin expression blockers – imaging, HUVEC, immunofluorescence, MLSMR starter and 10KST1 sets, primary screen (AID 487;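 active = visually confirmed hit in the image check and inhibition above 20%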;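 for inhibition: signal is fraction of cell area covered by stained E-selectin grains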;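 for nuclei count: 100% = median nuclei count of all wells on the same plate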). The following applies: HUVEC TNFalpha-induced E-selectin immunofluorescence imaging, at 2 µM; inhibition: stronger effect = higher value; nuclei count: measured here: cell number, toxicity.
Experiment [3] in a line: Primary imaging screen for DUSP6 inhibitors that restore phospho-Erk in transfected HeLa cells, chemical complementation (AID 609;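 active = compounds giving at least 50% inhibition in the cell-based MKP-3 phosphatase rescue imaging test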;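 for inhibition: phospho-Erk level distribution per well compared with pooled transfected vehicle control wells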). The following applies: HeLa MKP-3 transfected, phospho-Erk imaging KS statistic, at 10 µM, cells stimulated with TPA for 15 min.
In experiment [4] the target is Dual specificity protein phosphatase 6 (Homo sapiens) (UniProt Q16828). Described as above. The following applies: HeLa MKP-3 transfected, phospho-Erk imaging KS statistic; at 10 µM; stronger effect = higher value; cells stimulated with TPA for 15 min.
Dual specificity protein phosphatase 6 (Homo sapiens), sequence (Q16828 whole entry, looked up): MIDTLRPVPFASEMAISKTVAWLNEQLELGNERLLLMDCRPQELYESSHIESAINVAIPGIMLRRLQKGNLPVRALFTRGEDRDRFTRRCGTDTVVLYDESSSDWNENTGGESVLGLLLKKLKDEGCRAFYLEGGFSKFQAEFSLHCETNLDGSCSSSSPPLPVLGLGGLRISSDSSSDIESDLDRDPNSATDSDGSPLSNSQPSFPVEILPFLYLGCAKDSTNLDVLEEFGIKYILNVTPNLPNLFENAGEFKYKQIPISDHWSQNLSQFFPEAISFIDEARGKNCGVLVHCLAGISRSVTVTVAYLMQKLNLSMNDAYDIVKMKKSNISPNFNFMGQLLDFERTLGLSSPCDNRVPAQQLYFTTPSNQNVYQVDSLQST
In experiment [5] the target is Voltage-gated potassium channel subunit beta-2 (Rattus norvegicus) (UniProt P62483). As to the kind of experiment: inhibitors of rat Kvbeta2 reductase activity – biochemical, NADPH fluorescence, primary screen (AID 622;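 active = fluorescence slope higher than the sample average by over 3 SD, cut at about -0.22 in these data, passing the limit was not always enough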;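 note: slope of raw intensity against log time taken from 70 to 1610 s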). The following applies: recombinant KvBeta, 4-cyanobenzaldehyde reduction, at 10 µM, stronger effect = higher value.
Voltage-gated potassium channel subunit beta-2 (Rattus norvegicus), sequence (P62483 whole entry, looked up): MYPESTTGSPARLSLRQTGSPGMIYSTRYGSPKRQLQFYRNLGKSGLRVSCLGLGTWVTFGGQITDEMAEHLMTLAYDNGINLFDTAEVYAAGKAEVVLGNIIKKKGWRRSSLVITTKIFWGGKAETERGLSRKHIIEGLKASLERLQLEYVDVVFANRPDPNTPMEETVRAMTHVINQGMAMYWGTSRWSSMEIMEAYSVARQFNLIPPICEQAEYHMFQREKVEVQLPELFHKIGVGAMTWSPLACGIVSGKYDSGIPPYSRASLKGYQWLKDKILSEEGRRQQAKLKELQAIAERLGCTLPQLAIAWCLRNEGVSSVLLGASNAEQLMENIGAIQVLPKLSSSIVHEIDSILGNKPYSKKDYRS
Experiment [6] shares this target. Briefly: enhancers of rat Kvbeta2 NADPH turnover – biochemical, NADPH fluorescence, primary screen (AID 623;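 active = NADPH fluorescence slope more negative than the mean of all samples by about 3 SD, 99.7% confidence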;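 note: fluorescence intensity change per second fitted from 20 to 320 s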). The following applies: Recombinant KvBeta, NADPH fluorescence decrease slope, 10 min; at 10 µM; stronger effect = lower value.
Experiment [7] concerns the target Alpha-2C adrenergic receptor (Homo sapiens) (UniProt P18825). Briefly: compounds altering alpha2C-coupled GIRK flux – cell-based, HEK293 alpha2C/GIRK1/2, thallium flux, primary screen (AID 624;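 active = fluorescence slope after compound addition differing from the mean of all screened samples at 99.7% confidence, in either direction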;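 note: slope of fluorescence ratio to pre-addition baseline per second over 15 to 24 s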). The following applies: thallium flux BTC fluorescence, at 10 µM, actives lie on both sides.
Experiment [8] can be described thus: inhibitors of larval lipid processing in zebrafish, primary screen, whole organism, PED6 fluorescence, gall bladder and intestine (AID 686;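 active = a full or partial loss of lipid-probe fluorescence in the fish gall bladder, intestine or both, judged by eye; inactive = no fluorescence loss, or compound toxic to the fish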;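 note: larvae 5 to 7 days old with five fish per well; signal comes from phospholipase A2 cleavage of quenched PED6 carried via bile; overnight exposure to compound and PED6 before scoring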). The following applies: Zebrafish larvae PED6 lipid processing, fluorescence scoring; screened at 20 µM (by protocol). The gist of the method:
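system = live zebrafish larvae aged 5-7 days, whole organism | probe or stimulus = ingested quenched lipid PED6 at 100 nM | doses = 20 µM single dose | timing = overnight exposure | detection = fluorescence microscopy with visual scoring of gall bladder and intestine | read-out = visual per-well fluorescence inhibition score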

Experiment [9] is described as follows: loss of swimming-algae plug formation – whole organism, Chlamydomonas reinhardtii, WT vs cilia-less mutant, absorbance, 96-well, primary screen (AID 463189;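 active = inhibition at or above 50% relative to wild type and mutant plate controls; inactive = inhibition below 50%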;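 note: 0% = wild type cc124 cells in DMSO and 100% = ciliumless bld1 mutant cells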). The following applies: Chlamydomonas reinhardtii gravitaxis, OD600 absorbance, 2 days; at 10 µM; stronger effect = higher value.
The mark [10] stands for this setting: measured here: cell density z-score.
The mark [11] stands for this setting: measured here: nuclear c-Myc green intensity z-score.
Where [12] appears, read: measured here: nuclear pErk red intensity z-score, stronger effect = higher value.

Alpha-2C adrenergic receptor (Homo sapiens), sequence (P18825 whole entry, looked up): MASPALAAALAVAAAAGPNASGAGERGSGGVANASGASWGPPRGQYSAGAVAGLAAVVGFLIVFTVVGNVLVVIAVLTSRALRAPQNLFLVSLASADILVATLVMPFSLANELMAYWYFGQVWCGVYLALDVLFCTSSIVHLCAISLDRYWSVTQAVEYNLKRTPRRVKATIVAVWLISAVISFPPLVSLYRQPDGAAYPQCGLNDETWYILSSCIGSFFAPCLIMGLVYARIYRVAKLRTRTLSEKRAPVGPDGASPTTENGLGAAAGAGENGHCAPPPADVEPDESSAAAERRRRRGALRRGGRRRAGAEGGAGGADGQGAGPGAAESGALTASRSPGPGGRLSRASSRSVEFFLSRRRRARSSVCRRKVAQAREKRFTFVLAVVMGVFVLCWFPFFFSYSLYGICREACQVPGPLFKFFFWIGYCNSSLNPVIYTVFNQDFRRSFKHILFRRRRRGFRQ

Broadly, the inhibition is the change of the read-out against control, counted positive when it falls. On to `CC(C)OC(=O)CC1=NC(=O)CS1`, for which, in experiment [1], the cell count was 693. For the same molecule, the inhibition in experiment [1] was -4% (inactive); in experiment [2] it was -27.6% (inactive); in experiment [4] it was -0.624% (inactive); in [9], -2.62% (inactive). Besides, in [2], the nuclei count was 175%. Moreover, the values for the z-score in [3] (setting [10]), in [3] (setting [11]) and in experiment [3] (setting [12]) were -0.0687, -1.07 and 0.103, respectively. Moreover, the fluorescence slope in experiment [5] was -0.423 (inactive). Further, the NADPH fluorescence slope in [6] is -4.2e-05 (inactive). The slope in [7] was 0.00582 (inactive). The molecule was called inactive in experiment [8].

In the case of `N#CCCn1cnc2c(=S)nc[nH]c21`, in experiment [1], the cell count is 355. The inhibition in experiment [1] was -12.9% (inactive); in experiment [2], -142% (inactive); in experiment [4], 1.6e-07% (inactive); in [9], -4.04% (inactive). Further, in [2], the nuclei count came to 181%. Further, the z-score in experiment [3] (setting [10]) was found to be 0.101; in experiment [3] (setting [11]), 0.0894; in experiment [3] (setting [12]), 1.37. In addition, the fluorescence slope in experiment [5] is -0.438 (inactive). In addition, in [6], the NADPH fluorescence slope was -0.000132 (inactive). The slope in [7] is 0.00509 (inactive). The call in experiment [8] was inactive.

For the molecule `CCOc1ccc(-n2c(SCc3ccc(C#N)cc3)nnc2-c2cccnc2)cc1`, the cell count in [1] was 343. The inhibition was -6% (inactive) in experiment [1], 6.3% (inactive) in [2], 13.4% (inactive) in [4] and -11.3% (inactive) in [9]. The molecule further gave a nuclei count in experiment [2] of 157%. Besides, the z-score in experiment [3] (setting [10]) was 0.958; in experiment [3] (setting [11]), -0.128; in [3] (setting [12]), 0.447. Moreover, the fluorescence slope in experiment [5] was -0.421 (inactive). Besides, the NADPH fluorescence slope in experiment [6] was -0.00013 (inactive). Moreover, the slope in experiment [7] was 0.00481 (inactive). Further, in experiment [8], the outcome was inactive.

As for `COn1c(=S)[nH]c2ccccc2c1=O`, in experiment [1], the cell count turned out to be 454. In addition, the inhibition in [1] was 0.3% (inactive); in experiment [2], -12.8% (inactive); in [4], 3.5% (inactive); in experiment [9], 1.26% (inactive). Besides, the nuclei count in experiment [2] came to 98.1%. The values for the z-score in experiment [3] (setting [10]), in experiment [3] (setting [11]) and in experiment [3] (setting [12]) were -1.19, 0.293 and -0.609, respectively. In [5], the fluorescence slope was -0.496 (inactive). In experiment [6], the NADPH fluorescence slope was -7.7e-06 (inactive). The slope in experiment [7] is 0.00619 (inactive). Further, the molecule was called inactive in [8].

Take `CSC1=Nc2sc3c(c2C2=NCCN12)CC(C)(C)OC3`: the cell count in [1] came to 540. The inhibition in experiment [1] was -10.5% (inactive); in experiment [2], -3.3% (inactive); in experiment [4], 3.66% (inactive); in experiment [9], 64.3% (active). In experiment [2], this molecule had a nuclei count of 176%. Besides, the z-score in experiment [3] (setting [10]) was -0.539; in [3] (setting [11]) it was 0.758; in experiment [3] (setting [12]) it was -0.378. The fluorescence slope in experiment [5] was -0.508 (inactive). In addition, in experiment [6], the NADPH fluorescence slope was -4.5e-05 (inactive). Also, in experiment [7], the slope was 0.00474 (inactive). The outcome in experiment [8] was inactive.

With `COc1ccccc1C(=O)N1CCCC1(C#N)c1ccccc1` (centres undefined), the cell count in [1] was determined as 653. In addition, the inhibition was 1.8% (inactive) in experiment [1], -44.9% (inactive) in [2], -6.48% (inactive) in [4] and 13% (inactive) in experiment [9]. In experiment [2], this molecule had a nuclei count of 121%. Further, the z-score in experiment [3] (setting [10]) was -0.569; in experiment [3] (setting [11]) it was -0.677; in experiment [3] (setting [12]), -0.674. In addition, the fluorescence slope in experiment [5] is -0.475 (inactive). The NADPH fluorescence slope in experiment [6] was -0.000294 (inactive). Moreover, in experiment [7], the slope was 0.00555 (inactive). Further, in experiment [8], the call was inactive.

`COc1cccc(-c2nnc3sc(-c4cccs4)nn23)c1`: the cell count in experiment [1] was 595. Moreover, the inhibition in experiment [1] was -9.3% (inactive); in experiment [2], -23% (inactive); in experiment [4] it was -11.5% (inactive); in experiment [9], 67.3% (active). For the same molecule, the nuclei count in experiment [2] was found to be 158%. Also, the z-score was -0.757 in [3] (setting [10]), 0.596 in experiment [3] (setting [11]) and -0.177 in experiment [3] (setting [12]). Besides, the fluorescence slope in [5] was -0.406 (inactive). Further, the NADPH fluorescence slope in experiment [6] was -0.000146 (inactive). Also, the slope in experiment [7] was 0.00547 (inactive). Moreover, the result in experiment [8] was inactive.

Consider `Cc1ccc(C(=O)C2=C(O)C(=O)N(c3ncccn3)C2c2ccc(Cl)cc2)o1` (centres undefined), for which, in [1], the cell count came out at 371. Moreover, the inhibition was -10.1% (inactive) in experiment [1], 14.5% (inactive) in experiment [2], 7.83% (inactive) in experiment [4] and 5.76% (inactive) in [9]. The molecule further registered a nuclei count in [2] of 94.4%. The figures for the z-score in experiment [3] (setting [10]), in experiment [3] (setting [11]) and in experiment [3] (setting [12]) were -1.13, -0.679 and 0.195, respectively. For the same molecule, the fluorescence slope in experiment [5] was -0.331 (inactive). The NADPH fluorescence slope in experiment [6] is -1.3e-05 (inactive). Besides, the slope in experiment [7] was 0.00456 (inactive). In addition, in experiment [8], the result was inactive.
